Assay outcomes: PubChem BioAssay, several laboratories
M1 antagonist: M1 muscarinic receptor (rat) antagonism; 64,000 compounds, 3.4% hits; P08482; AID 628; CHO-M1 cells, Fluo-4 calcium, ACh EC80 antagonist mode; stronger effect = lower value; B-score at 10 µM;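 active means calcium fluorescence response, raw or row-and-column corrected B-score, differing from the plate sample mean either way at a set confidence level, mostly lower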
HePTP inh: inhibitors of human HePTP phosphatase; P35236; recombinant HePTP phosphatase activity, OD absorbance; inhibition, % at 20 µM; 110,000 compounds, 0.64% hits; AID 521; in the data active means inhibition above about 50%;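 further: plate controls were vehicle for no effect and reference inhibitor for full effect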
M1 ag: activates the M1 muscarinic receptor. CHO-M1 cells, Fluo-4 calcium fluorescence, agonist mode; stronger effect = higher value. B-score at 10 µM. 64,000 compounds, 3% hits;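 active means fluorescence rise, raw or as B-score row- and column-corrected plate score, outside the 99.7% band of its plate's samples, either direction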
RORA act: activates the human nuclear receptor RORA; AID 560; activation, % at 10 µM; CHO-K1 Gal4-RORA LBD luciferase reporter, luminescence; percent increase over mock-subtracted basal signal; P35398; 65,000 compounds, 1.5% hits;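 active means activation above the mean of all tested compounds plus 3 SD, cut at about 49% in these data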;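 further: 0% = DMSO-treated RORA cells and 100% = added signal equal to DMSO minus mock-transfected cells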
Target sequence (P35398 whole entry, looked up, the tested form may be a part): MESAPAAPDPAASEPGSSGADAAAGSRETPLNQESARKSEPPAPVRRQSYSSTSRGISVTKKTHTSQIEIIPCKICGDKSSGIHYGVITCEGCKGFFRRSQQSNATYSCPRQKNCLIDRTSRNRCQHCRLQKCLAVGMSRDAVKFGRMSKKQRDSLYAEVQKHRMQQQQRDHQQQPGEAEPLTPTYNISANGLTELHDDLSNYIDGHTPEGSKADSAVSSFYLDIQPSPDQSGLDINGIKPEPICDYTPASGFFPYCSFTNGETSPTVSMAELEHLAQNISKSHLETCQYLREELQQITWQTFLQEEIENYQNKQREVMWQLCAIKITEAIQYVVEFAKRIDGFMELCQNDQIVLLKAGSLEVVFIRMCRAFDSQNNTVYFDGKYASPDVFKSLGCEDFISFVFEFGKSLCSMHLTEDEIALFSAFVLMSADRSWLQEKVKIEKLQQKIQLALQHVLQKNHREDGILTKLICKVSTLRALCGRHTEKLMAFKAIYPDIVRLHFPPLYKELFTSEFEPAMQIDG
SF-1 act: activates the human nuclear receptor SF-1; CHO-K1 Gal4-SF-1 LBD luciferase reporter; % increase over DMSO SF-1-specific signal; activation, % at 10 µM; 65,000 compounds, 1.9% hits; AID 522;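 active means activation above the mean activation of all tested compounds plus 3 SD, cut at about 50% in these data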
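Assay system – CHO-K1 cells with Gal4–hSF-1 LBD chimera plus Gal4-driven luciferase · Quantity – 4,000 cells per well · Times – compound added 1 h post-seeding, 20 h exposure at 37 °C, 5% CO2 · Measured by – luciferase light emission · Benchmarks – DMSO and mock-transfected background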
D1 allo mod: allosteric modulators of human D1 dopamine receptor; P21728; HEK293 D1, CRE-luciferase, dopamine EC30 potentiation; actives deviate in either direction; B-score at 10 µM; 58,000 compounds, 5.9% hits;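 active means luminescence count or its row- and column-corrected plate score outside the 99.7% band of the plate's sample wells, on either side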
D1 PAM confirm: confirmation of human D1 dopamine receptor allosteric modulators | shares compounds with D1 allo mod | 2,200 compounds, 88% hits | HEK293 D1 CRE-luciferase, dopamine EC30 potentiation; stronger effect = higher value | AID 642 | luminescence at 10 µM;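 active means luminescence in either of two replicates above the same-plate mean plus 3 SD of the low-dose dopamine control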
D1 no dopamine: secondary test of D1 modulators: activity without dopamine; shares compounds with D1 allo mod; HEK293 D1 CRE-luciferase, luminescence, no dopamine; stronger effect = higher value; luminescence at 10 µM; 1,900 compounds, 0.8% hits; AID 646; in the data active means luminescence above about 3900
Isoprot counter: counter-screen for D1 modulators: isoproterenol response in HEK293 cells; shares compounds with D1 allo mod; HEK293 D1 CRE-luciferase, isoproterenol EC30 counter-screen; calls only at 10 µM; 2,200 compounds, 63% hits; AID 647;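 active means luminescence in either replicate above plate mean of wells with a partly effective reference agonist dose plus 3 SD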;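 further: isoproterenol raises cAMP through native beta-adrenoceptor Gs so signal bypasses D1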
An asterisk follows results filed as active; i = inactive; · = no result shown; + = active, no number. This is a sample that favours compounds with a hit; in the whole collection about 8.2% have one here.

SMILES	M1 antagonist	HePTP inh	M1 ag	RORA act	SF-1 act	D1 allo mod	D1 PAM confirm	D1 no dopamine	Isoprot counter
CCOc1ccc(C2C(C#N)=C(N)SC(N)=C2C#N)cc1OCC	1.2	4	0.065	1	13	5.4*	13032*	1560	+
COc1cccc(Nc2ccc3noc4c3c2C(=O)c2ccccc2-4)c1	·	6	·	·	·	·	·	·	·
O=C(Nc1cccc(Cl)c1Cl)c1cc2ccccc2o1	·	-3	·	·	·	·	·	·	·
S=c1[nH]nc(-c2ccccc2)n1C1CCCCC1	·	18	·	·	·	·	·	·	·
COc1ccc(-c2nnc3sc(CN4C(=O)c5ccccc5C4=O)nn23)cc1	-1.9	1	0.98	5	-12	-0.21	·	·	·
CCOc1ccccc1NC(=O)CSc1ncnc2c1oc1ccccc12	-0.62	-9	-1.3	-2	11	3.6*	6488*	1512	+
N/C(=N/O)c1nc(N2CCCC2)nc(N(c2ccccc2)c2ccccc2)n1	-0.29	11	-0.4	4	-12	7.2*	13376*	1828	+
Cc1nc(N2CCOCC2)c2cc(-c3ccccc3)sc2n1	-0.86	1	1.4	1	5	7.9*	14040*	1460	+
CC(C)Sc1nc2c(c(=O)[nH]c(=O)n2C)n1CCc1ccccc1	0.029	10	0.36	-7	0	26*	24288*	1728	+
COc1ccc(OC)c(C(=O)CSc2nnc(-c3ccc(OC)c(OC)c3)o2)c1	-0.49	6	0.035	-8	-8	1	·	·	·
CCOC(=O)c1c(N)nn(C(C)=O)c1-c1ccccc1	-0.16	4	-0.1	1	-11	20*	19148*	1584	+
CCOC(=O)c1c(C)nc2c3ccccc3ccn12	-0.31	3	0	26	76*	5.3*	19468*	1592	+
Cc1nc(COC(=O)c2c(C)nn(-c3ccccc3)c2C)cs1	-0.11	-2	0.58	18	39	6.9*	8048*	1512	+
Fc1ccc(-n2c(-c3ccco3)nc3nc4ccccc4nc32)cc1	0.55	2	-0.07	0	-4	15*	25288*	1548	+
CCOc1cc(-c2noc(-c3cccnc3)n2)ccc1OC	-0.082	0	0.27	23	20	19*	21224*	·	+
COc1ccc2c(c1)c1ncn(CCN3CCCC3)c(=O)c1n2C	-0.23	0	-0.011	0	5	-1.9	·	·	·
CC(C)Cn1c(=O)c2c(c3ccccc31)OC(C)C(=O)N2 (stereo not drawn)	-0.75	2	-0.31	-6	9	4.2*	7512*	1516	i
Nc1nnc(-c2ccccc2)c(-c2ccccc2)n1	0.087	3	-0.37	-7	-7	20*	20640*	1704	+
O=S(=O)(c1cccc2ccccc12)N1CCSC1	0.016	2	-0.96	-22	-17	·	·	·	·
CC(CN(C)Cc1ccccc1)OC(=O)c1cccs1 (stereo not drawn)	-0.76	12	-0.013	-10	-5	-0.3	·	·	·
COc1ccc(OC)c(C2=Nn3c(nnc3C3CCCCC3)SC2)c1	0.61	13	0.44	-8	-2	16*	17128*	·	+
O=c1[nH]c2cc3c(cc2cc1C(c1nnnn1C1CCCC1)N1CCSCC1)OCCO3 (stereo not drawn)	0.5	6	-2.6	12	3	6.9*	10448*	1784	i
CCCCOC(=O)Cn1c(=O)c2c(nc3n2CCCCN3c2ccc(C)cc2)n(C)c1=O	-0.45	4	-0.23	3	-23	0.25	·	·	·
Cc1ccc(-n2cnnn2)cc1-n1cnnn1	·	-14	·	·	·	·	·	·	·
CCN(CC(=O)Nc1ccc2c(c1)OCCO2)C(=O)c1cccc(S(=O)(=O)N2CCOCC2)c1	0.22	·	-0.12	-19	-3	3*	5360	·	i
SMILES	M1 antagonist	HePTP inh	M1 ag	RORA act	SF-1 act	D1 allo mod	D1 PAM confirm	D1 no dopamine	Isoprot counter
CCN1C(=O)CC(N2CCC(Nc3ccc(F)cc3)CC2)C1=O (stereo not drawn)	0.46	-6	-0.021	5	11	0.14	·	·	·
Cn1c(=O)c2c(SCc3ccccc3)nc(-c3ccco3)nc2n(C)c1=O	-0.27	11	0.22	-5	-11	3.3*	12880*	1832	i
Cc1ccc(-n2c(C)cc(C(=O)OCC(=O)N(C)C3CCS(=O)(=O)C3)c2C)cc1 (stereo not drawn)	0.1	2	0.11	-2	8	0.13	·	·	·
Cc1cc(NC(=O)CSc2nc3c([nH]c4ccccc43)c(=O)n2-c2cccc(C(F)(F)F)c2)no1	0.64	-2	0.13	20	18	0.084	·	·	·
c1ccc(Oc2cccc(CN3CCN(Cc4ccccn4)CC3)c2)cc1	·	7	·	·	·	·	·	·	·
COc1ccc(CNc2nc(NCc3ccc(OC)cc3)n(S(C)(=O)=O)n2)cc1	0.013	4	0.016	14	-2	4.7*	9448*	1620	+
CC(NC(=O)C1CCC(=O)N1Cc1ccc(F)cc1)c1ccc2c(c1)OCCO2 (stereo not drawn)	-0.029	6	0.073	-13	9	2.1*	5700	1736	i
COC(=O)c1ccc(OC)c(CSc2nnc(COc3ccc(OC)cc3)o2)c1	-0.27	-1	0.23	-8	-8	6.4*	5284	1456	i
CCOC(=O)c1c(C2COc3ccccc3O2)csc1N (stereo not drawn)	0.29	0	0.76	20	-10	9.9*	11276*	1584	+
CCCn1c(SCC(=O)Nc2ccc3c(c2)OCCO3)nnc1-c1ccco1	·	2	·	0	4	-0.082	·	·	·
COc1cccc(C(=O)N2CCN(c3ncccn3)CC2)c1	·	2	·	-11	-24	0.18	·	·	·
Cc1cc(C(=O)CSc2nnnn2-c2ccc(Cl)cc2)c(C)n1CC1CCCO1 (stereo not drawn)	0.052	5	-1.8	3	8	-0.054	·	·	·
COc1ccccc1C1=Nn2c(nnc2C2CCCCC2)SC1	0.13	7	0.3	-11	2	11*	20508*	1724	+
O=C(c1ccc(C#Cc2ccccc2)o1)N1CCN(c2ccccn2)CC1	-0.58	-2	0.063	7	16	-0.44	·	·	·
COc1ccc(CC(=O)N2CCN(c3ccccn3)CC2)cc1	0.2	6	-0.98	3	-8	-0.65	·	·	·
Cc1nc2oc3c(NCC4CCCO4)ncnc3c2c2c1COC(C)(C)C2 (stereo not drawn)	0.36	-6	-1.4	-6	2	6.4*	9548*	·	i
